Results: ChEMBL document CHEMBL3739417, “Synthesis and biological evaluation of novel 4,5-disubstituted 2H-1,2,3-triazoles as cis-constrained analogues of combretastatin A-4” (2015)

Columns and labels:
Type in all cases: functional
[1] = Growth inhibition of human IGROV1 cells after 48 hrs by sulforhodamine B assay; details: IGROV-1, 48 h
Summary of the method: (§1)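 NCI-60 panel screen by SRB assay (Rubinstein method). Percentage growth taken from optical density of SRB colour, read before and 48 hrs after exposure to compound or vehicle control. All analogues first screened at 10^-5 M. Analogues giving 60% growth inhibition at that level in at least eight lines then went to a five-concentration dose-response study.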

[2] = Growth inhibition of human DU145 cells after 48 hrs by sulforhodamine B assay; details: DU-145, 48 h; summary of the method: as §1
[3] = system: KM12; assay: Growth inhibition of human KM12 cells after 48 hrs by sulforhodamine B assay; details: KM12, 48 h; summary of the method: as §1
[4] = Growth inhibition of human SKOV3 cells after 48 hrs by sulforhodamine B assay; details: SK-OV-3, 48 h; summary of the method: as §1
[5] = system: MDA-MB-435; assay: Growth inhibition of human MDA-MB-435 cells after 48 hrs by sulforhodamine B assay; details: MDA-MB-435, 48 h
Summary of the method: (§2)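 NCI-60 sulforhodamine B screen. Compounds were first tested at a single dose of 10⁻⁵ M; hits, defined as ≥60% growth inhibition in at least eight lines, went on to a five-concentration dose–response. SRB optical density was read before and 48 h after exposure to compound or vehicle. Percentage growth was calculated from OD.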

[6] = Growth inhibition of human LOXIMVI cells after 48 hrs by sulforhodamine B assay; details: LOX IMVI; summary of the method: as §1
[7] = system: A498; assay: Growth inhibition of human A498 cells after 48 hrs by sulforhodamine B assay; details: A498, 48 h; summary of the method: as §2
[8] = system: MDA-MB-231; assay: Growth inhibition of human MDA-MB-231 cells after 48 hrs by sulforhodamine B assay; details: MDA-MB-231, 48 h; summary of the method: as §1
[9] = Growth inhibition of human HL-60(TB) cells after 48 hrs by sulforhodamine B assay; details: HL-60, 48 h; summary of the method: as §1
[10] = Growth inhibition of human SF268 cells after 48 hrs by sulforhodamine B assay; details: SF-268, 48 h; summary of the method: as §1
[11] = Growth inhibition of human NCI-ADR-RES cells after 48 hrs by sulforhodamine B assay; summary of the method: as §1
[12] = system: CAKI-1; assay: Growth inhibition of human CAKI-1 cells after 48 hrs by sulforhodamine B assay; details: CAKI-1, 48 h; summary of the method: as §1
[13] = system: A549; assay: Growth inhibition of human A549/ATCC cells after 48 hrs by sulforhodamine B assay; details: A549, 48 h; summary of the method: as §1
[14] = Growth inhibition of human SNB75 cells after 48 hrs by sulforhodamine B assay; details: SNB-75, 48 h; summary of the method: as §1
[15] = Growth inhibition of human SF295 cells after 48 hrs by sulforhodamine B assay; details: SF-295, 48 h; summary of the method: as §1
[16] = system: MCF7; assay: Growth inhibition of human MCF7 cells after 48 hrs by sulforhodamine B assay; details: MCF7, 48 h; summary of the method: as §1
[17] = Growth inhibition of human COLO205 cells after 48 hrs by sulforhodamine B assay; details: COLO 205, 48 h; summary of the method: as §1
[18] = system: NCI-H23; assay: Growth inhibition of human NCI-H23 cells after 48 hrs by sulforhodamine B assay; details: NCI-H23, 48 h; summary of the method: as §1
[19] = system: SK-MEL-2; assay: Growth inhibition of human SK-MEL-2 cells after 48 hrs by sulforhodamine B assay; details: SK-MEL-2, 48 h; summary of the method: as §1
[20] = Growth inhibition of human HCT116 cells after 48 hrs by sulforhodamine B assay; details: HCT-116, 48 h; summary of the method: as §1
[21] = system: ACHN; assay: Growth inhibition of human ACHN cells after 48 hrs by sulforhodamine B assay; summary of the method: as §1
[22] = Growth inhibition of human HOP62 cells after 48 hrs by sulforhodamine B assay; details: HOP-62, 48 h; summary of the method: as §1
[23] = Growth inhibition of human HOP92 cells after 48 hrs by sulforhodamine B assay; details: HOP-92, 48 h; summary of the method: as §1
[24] = system: K562; assay: Growth inhibition of human K562 cells after 48 hrs by sulforhodamine B assay; details: K562, 48 h; summary of the method: as §1
[25] = system: NCI-H460; assay: Growth inhibition of human NCI-H460 cells after 48 hrs by sulforhodamine B assay; details: NCI-H460, 48 h; summary of the method: as §1
[26] = system: CCRF-CEM; assay: Growth inhibition of human CCRF-CEM cells after 48 hrs by sulforhodamine B assay; summary of the method: as §1
[27] = Growth inhibition of human HCC2998 cells after 48 hrs by sulforhodamine B assay; details: HCC 2998, 48 h; summary of the method: as §1
[28] = Growth inhibition of human PC3 cells after 48 hrs by sulforhodamine B assay; details: PC-3, 48 h; summary of the method: as §1
[29] = system: HT-29; assay: Growth inhibition of human HT-29 cells after 48 hrs by sulforhodamine B assay; details: HT-29, 48 h; summary of the method: as §1
[30] = Growth inhibition of human UO31 cells after 48 hrs by sulforhodamine B assay; details: UO-31, 48 h; summary of the method: as §1
[31] = system: SR; assay: Growth inhibition of human SR cells after 48 hrs by sulforhodamine B assay; summary of the method: as §1
[32] = system: U-251; assay: Growth inhibition of human U251 cells after 48 hrs by sulforhodamine B assay; details: U-251, 48 h; summary of the method: as §1
[33] = Growth inhibition of human OVCAR3 cells after 48 hrs by sulforhodamine B assay; details: OVCAR-3, 48 h; summary of the method: as §2
[34] = Growth inhibition of human SW620 cells after 48 hrs by sulforhodamine B assay; details: SW-620, 48 h; summary of the method: as §1
[35] = Growth inhibition of human RPMI8226 cells after 48 hrs by sulforhodamine B assay; details: RPMI-8226, 48 h; summary of the method: as §1
[36] = Growth inhibition of human HCT15 cells after 48 hrs by sulforhodamine B assay; details: HCT-15, 48 h; summary of the method: as §1
[37] = system: MDA-MB-468; assay: Growth inhibition of human MDA-MB-468 cells after 48 hrs by sulforhodamine B assay; details: MDA-MB-468, 48 h; summary of the method: as §1
[38] = read-out: LD50 (the source's name)

SMILES: COc1cc(-c2n[nH]nc2-c2ccc3ccccc3n2)cc(OC)c1OC
- GI50 [1]: 65 nM
- CC50 [1, 38]: > 100000 nM
- GI50 [2]: 27 nM
- CC50 [2, 38]: > 100000 nM
- GI50 [3]: 35 nM
- LC50 (concentration killing 50% of cells) ([3]; read-out: LD50): > 100000 nM
- GI50 [4]: 75 nM
- LC50 (concentration killing 50% of cells) ([4]; read-out: LD50): > 100000 nM
- GI50 [5]: < 10 nM
- LC50 (concentration killing 50% of cells) ([5]; read-out: LD50): > 100000 nM
- GI50 [6]: 65 nM
- CC50 [6, 38]: > 100000 nM
- GI50 [7]: 33 nM
- LC50 (50% net cell kill) ([7]; read-out: LD50): > 100000 nM
- GI50 [8]: 94 nM
- CC50 [8, 38]: > 100000 nM
- GI50 [9]: 30 nM
- CC50 [9, 38]: > 100000 nM
- GI50 [10]: 503 nM
- CC50 [10, 38]: > 100000 nM
- GI50 [11]: 23 nM
- CC50 [11, 38]: > 100000 nM
- GI50 [12]: 43 nM
- CC50 [12, 38]: > 100000 nM
- GI50 [13]: 54 nM
- CC50 [13, 38]: > 100000 nM
- GI50 [14]: 16 nM
- CC50 [14, 38]: > 100000 nM
- GI50 [15]: 14 nM
- CC50 [15, 38]: > 100000 nM
- GI50 [16]: 27 nM
- CC50 [16, 38]: > 100000 nM
- GI50 [17]: 228 nM
- CC50 [17, 38]: > 100000 nM
- GI50 [18]: 65 nM
- LC50 (concentration giving 50% cell kill) ([18]; read-out: LD50): > 100000 nM
- GI50 [19]: 27 nM
- CC50 [19, 38]: > 100000 nM
- GI50 [20]: 40 nM
- CC50 [20, 38]: > 100000 nM
- GI50 [21]: 81 nM
- CC50 [21, 38]: > 100000 nM
- GI50 [22]: 47 nM
- LC50 (concentration killing 50% of cells) ([22]; read-out: LD50): > 100000 nM
- GI50 [23]: 99 nM
- CC50 [23, 38]: > 100000 nM
- GI50 [24]: 26 nM
- CC50 [24, 38]: > 100000 nM
- GI50 [25]: 38 nM
- CC50 [25, 38]: > 100000 nM
- GI50 [26]: 37 nM
- LC50 (concentration killing 50% of cells) ([26]; read-out: LD50): > 100000 nM
- GI50 [27]: 230 nM
- CC50 [27, 38]: > 100000 nM
- GI50 [28]: 46 nM
- CC50 [28, 38]: > 100000 nM
- GI50 [29]: 214 nM
- LC50 (concentration killing 50% of cells) ([29]; read-out: LD50): > 100000 nM
- GI50 [30]: 92 nM
- LC50 (concentration killing 50% of cells) ([30]; read-out: LD50): > 100000 nM
- GI50 [31]: 21 nM
- LC50 (concentration giving 50% net cell kill) ([31]; read-out: LD50): > 100000 nM
- GI50 [32]: 37 nM
- CC50 [32, 38]: > 100000 nM
- GI50 [33]: 11 nM
- LC50 (concentration giving 50% net cell kill) ([33]; read-out: LD50): > 100000 nM
- GI50 [34]: 41 nM
- LD50 (concentration killing 50% of cells) [34]: > 100 µM
- GI50 [35]: 37 nM
- CC50 [35, 38]: > 100000 nM
- GI50 [36]: 37 nM
- CC50 [36, 38]: > 100000 nM
- GI50 [37]: 35 nM
- CC50 [37, 38]: > 100000 nM
